UPR CHOP act = activators of apoptotic CHOP UPR arm, primary screen, cell-based, CHO-CHOP luciferase reporter, luminescence, uHTS; UPR activation; percent of tunicamycin response over DMSO baseline; activation, % at 10 µM; 0.34% of 330,000 active;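 active = at 10 µM dose, activation of 40% or more, normalized to positive control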;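 note: 100% = tunicamycin at 10 µg/mL and 0% = DMSO alone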
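System: CHO-CHOP luciferase reporter cell line; amount: 500 cells/well; buffer or medium: F12 medium containing 10% fetal bovine serum; incubation: 6 h compound exposure at 37 °C after overnight seeding; measured by: luciferase luminescence after 10 min with Steady-Glo reagent; evaluation: % reporter activation, DMSO baseline versus tunicamycin full activation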
Mdm2-MdmX inh = inhibitors of human Mdm2-MdmX association, primary screen, cell-based, luminescence, split luciferase, SaOS-2, uHTS; SaOS-2 split-luciferase Mdm2/MdmX complementation; Protein Mdm4 (Homo sapiens) + E3 ubiquitin-protein ligase Mdm2 (Homo sapiens), …; inhibition, % at 8 µM; 3% of 330,000 active;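 active = inhibition of at least 50% at 8 µM in the primary screen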
Apaf-1 inh = inhibitors of human Apaf-1 apoptosome, primary screen, biochemical, DEVD-Rh110 fluorescence, uHTS; reconstituted apoptosome caspase-3 activity; inhibition, % at 20 µM; 0.71% of 330,000 active; active = inhibition of at least 40% at 20 µM;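 note: plate controls were DMSO wells for no effect and DEVD-CHO caspase inhibitor wells for full effect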
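detection = Rh110 fluorescence intensity | test system = biochemical Apaf-1 apoptosome reconstitution | also added = cytochrome c and DEVD-Rh110 substrate | schedule = 30 min plus 50 min, RT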
UBC13 inh = UBC13 polyubiquitin chain formation inhibitors, primary screen, biochemical, TR-FRET, uHTS; Ubiquitin-conjugating enzyme E2 N (Homo sapiens), P61088; inhibition, % at 20 µM; 0.47% of 330,000 active; in the data active = inhibition above about 45%, passing the limit was not always enough
Target sequence (P61088 whole entry, looked up): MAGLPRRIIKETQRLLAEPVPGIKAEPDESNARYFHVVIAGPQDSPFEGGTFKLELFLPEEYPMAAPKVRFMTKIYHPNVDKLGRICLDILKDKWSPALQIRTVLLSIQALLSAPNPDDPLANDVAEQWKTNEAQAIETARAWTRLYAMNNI
UPR XBP1 act = activators of adaptive XBP1 UPR arm, primary screen, cell-based, CHO-XBP1 luciferase reporter, luminescence, uHTS | IRE1-XBP1 UPR activation; percent of tunicamycin response, DMSO as zero | activation, % at 20 µM | 0.33% of 330,000 active;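 active = versus positive control, 20 µM dose yields 30% or more activation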;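 note: 100% = tunicamycin at 10 µg/mL and 0% = DMSO only wells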
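Material: CHO cell line with stable XBP1 luciferase reporter; buffer or medium: F12 medium containing 10% fetal bovine serum; compound: single point, 20 µM final compound, 1% DMSO; incubation: 6 h treatment, 37 °C; measured by: glow luminescence from Steady-Glo reagent; evaluation: activation, % of tunicamycin; control set: tunicamycin high, DMSO low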
Mdm2 MdmX conf = Mdm2-MdmX complex disruptors, retested hits, confirmation, luminescence, single concentration; shares compounds with Mdm2-MdmX inh; Mdm2-MdmX binding, luminescent assay; inhibition, % at 8 µM; 55% of 10,000 active; AID 489028, 2010; in the data active = inhibition above about 40%
FLuc counter = full-length luciferase signal inhibition, confirmation, counter-screen for Mdm2/MdmX interaction inhibitor project, cell-based, single concentration, SaOS-2. AID 504607, 2011. inhibition, % at 8 µM. SaOS-2 full-length luciferase counterscreen, luminescence. 77% of 6,200 active. shares compounds with Mdm2-MdmX inh;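 active = mean inhibition at 8 µM reaching about 37%, which flags the compound as non-specific, limit read from the data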;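 note: p53-null SaOS-2 cells with luciferase driven by a doxycycline-inducible promoter; compound on cells about two nights before reading with doxycycline added after day one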
An asterisk follows results filed as active; . = no result shown. Rows were chosen to be rich in hits. Some 4.1% of all compounds tested hit in one or more screens of this group.

SMILES	UPR CHOP act	Mdm2-MdmX inh	Apaf-1 inh	UBC13 inh	UPR XBP1 act	Mdm2 MdmX conf	FLuc counter
CCN(CC)c1ccc(/C=C2\NC(=O)NC2=O)cc1	0	63*	4	-20	1	48*	58*
Cn1c(/C=C/c2ccc(Br)cc2)c([N+](=O)[O-])c(=O)n(C)c1=O	4	84*	14	0	0	52*	24
COCC(=O)N1CCC(n2nccc2NC(=O)CCOc2ccccc2)CC1	3	-10	3	0	-4	.	.
O=C(c1cc(COc2ccc(F)c(F)c2)on1)N1CCN(C2CCCCC2)C(=O)C1	1	0	19	-7	-3	.	.
O=C(c1ccc(CS(=O)c2ccccc2Cl)o1)N1CCN(c2ccccn2)CC1 (configuration not stated)	0	63*	3	5	-3	56*	45*
C[C@@]12C(=O)Nc3ccc(Cl)cc3C(=O)N1[C@H]1c3cc(Cl)ccc3OC[C@@H]1[C@@H]2c1ccccc1	2	53*	15	14	0	14	.
CCCCn1c(=N)n(CC(=O)c2ccc(Br)s2)c2ccccc21	1	97*	21	15	4	59*	53*
Cc1ccc(S(=O)(=O)N2CCOCC2)cc1C(=O)Nc1ccccc1N1CCOCC1	-2	-4	10	4	-4	.	.
COc1ccc(-n2nc(C(=O)NCC(=O)Nc3cc(OC)c(OC)c(OC)c3)c3ccccc3c2=O)cc1OC	6	70*	6	10	3	67*	68*
Cc1nnc(NCc2n[nH]c(=O)c3ccccc23)c2ccccc12	1	75*	-15	11	5	21	.
Cc1ccnc(Nc2nc(-c3ccccc3)cs2)c1	5	-199	8	1	1	.	.
COc1ccc(NC(=O)CNC(=O)c2sc3ccccc3c2Cl)c(OC)c1	2	77*	3	-12	10	8	.
Cc1cc(/C=C2\SC(=S)N(C)C2=O)c(C)n1-c1ccc(O)cc1	-8	85*	6	-50	-5	81*	50*
CCSc1nc2ccccc2n1C(=O)/C=C\c1ccc(OC)c(OC)c1	2	100*	8	-3	-2	100*	52*
COCC(=O)N(Cc1cc2cccc(C)c2[nH]c1=O)c1ccccc1	2	11	-3	9	2	.	.
O=C(NS(=O)(=O)Nc1ccccc1)C1=C(N2CCCC2)COC1=O	2	8	1	-9	2	.	.
O=[N+]([O-])c1ccc(S(=O)(=O)CC(CN2CCCCC2)N2CCCCC2)cc1 (configuration not stated)	19	100*	12	1	-11	94*	51*
O=C1CCNc2ccc(-c3ccccc3)cc21	1	8	26	-2	0	.	.
Cc1noc(C)c1CSc1nc2[nH]ncc2c(=O)n1-c1ccccc1	-1	69*	11	-5	11	68*	61*
CC(C)(C)NC(=O)C(c1ccc(O)cc1)N(C(=O)CCC(=O)Nc1nccs1)c1ccc(F)cc1 (configuration not stated)	-3	-3	3	5	-4	.	.
CC[C@]12c3[nH]c4ccc(Cl)cc4c3CCN1C(=O)[C@@H](CC(=O)NC/C=C(\C)CCC=C(C)C)C[C@@H]2C(=O)N1CCN(C(=O)C2CC2)CC1	15	70*	35	.	21	38	71*
COc1cc(C2=NOC(C(=O)NCc3ccco3)C2)cc(OC)c1OC (configuration not stated)	1	64*	-19	-3	2	57*	73*
CC1(C)CC(N2CCN(Cc3ccccc3)CC2)=CC(=[N+]2CCCCC2)C1	0	36	-4	-18	-3	.	.
COc1ccc(NC(=O)C/C(C)=N/NC(=O)c2ccccn2)c(OC)c1	3	12	0	2	-2	.	.
COc1ccc(-c2ccnc3nc(N4CCN(c5ccccc5)CC4)nn23)cc1	2	37	35	9	4	.	.
SMILES	UPR CHOP act	Mdm2-MdmX inh	Apaf-1 inh	UBC13 inh	UPR XBP1 act	Mdm2 MdmX conf	FLuc counter
COc1c(O[C@@H]2O[C@H](CO)[C@@H](O)[C@H](O)[C@H]2O)cc2c(c1OC)-c1ccc(SC)c(=O)cc1C(NC(C)=O)CC2 (some centres not stated)	-1	-5	-1	-4	-9	.	.
Cc1ccc2nc(-c3cccc(SC4CCCCC4)c3)c(NC3CCCCC3)n2c1	1	48	26	16	0	.	.
O=C(NCc1ccccc1)C1=C[C@H](c2coc3ccccc3c2=O)C[C@H](OCCCCO)O1	0	21	6	8	-1	.	.
Oc1ccc(CNc2ccccc2F)c2cccnc12	4	89*	1	12	4	85*	31
Cc1[nH]c2ccccc2c1/C=N/Nc1nc(Nc2ccc(F)cc2)nc(N2CCOCC2)n1	34	87*	4	10	10	40	101*
COc1ccc(C(C(=O)NC(C)(C)C)N(C(=O)CCC(=O)Nc2cc(C)on2)c2ccc(C)c(C)c2)cc1 (configuration not stated)	1	8	13	1	-2	.	.
Cc1cc(C(=O)NC2CCCc3c2cnn3-c2ccc(C(C)(C)C)cc2)n[nH]1 (configuration not stated)	2	20	13	2	-3	.	.
CC(=O)NC(c1ccco1)c1cc(Cl)c2ccc(Cl)nc2c1O (configuration not stated)	2	15	16	-9	-2	.	.
COc1ccc(Cl)cc1NS(=O)(=O)c1cccc(C(=O)NC2CC2)c1	0	0	2	9	0	.	.
COc1ccc(Br)cc1CN1CCN(Cc2c[nH]c3ccccc23)CC1	1	69*	13	22	-3	39	83*
CC1CCCCC1NC(=O)CN1C(=O)NC(Cc2ccccc2)(Cc2ccccc2)C1=O (configuration not stated)	0	-1	-2	5	0	.	.
COc1ccccc1CN1CCC(CNS(=O)(=O)c2cc(-c3onc(C)c3C)ccc2OC)CC1	1	51*	2	11	-5	33	.
